Assay results from ChEMBL document CHEMBL4152256, “Structure-activity relationship of new antimalarial 1-aryl-3-susbtituted propanol derivatives: Synthesis, preliminary toxicity profiling, parasite life cycle stage studies, target exploration, and targeted delivery” (Eur J Med Chem, 2018).

Assays:
[1] = Genotoxicity in Salmonella typhimurium TA1535 harboring pSK1002 assessed as umu gene induction at 0.016 mg/ml in presence of Sprague-Dawley rat liver S9 fraction after by SOS/umu assay relative to control; assay type: toxicity, organism-based; settings: salmonella enterica subsp. enterica serovar typhimurium, read-out: FC
[2] = Genotoxicity in Salmonella typhimurium TA1535 harboring pSK1002 assessed as umu gene induction at 0.008 mg/ml in presence of Sprague-Dawley rat liver S9 fraction after by SOS/umu assay relative to control; assay type: toxicity, organism-based; settings: salmonella enterica subsp. enterica serovar typhimurium, read-out: FC
[3] = Genotoxicity in Salmonella typhimurium TA1535 harboring pSK1002 assessed as umu gene induction at 0.001 mg/ml in presence of Sprague-Dawley rat liver S9 fraction after by SOS/umu assay relative to control; assay type: toxicity, organism-based; settings: salmonella enterica subsp. enterica serovar typhimurium, read-out: FC
[4] = Genotoxicity in Salmonella typhimurium TA1535 harboring pSK1002 assessed as umu gene induction at 0.031 mg/ml in presence of Sprague-Dawley rat liver S9 fraction after by SOS/umu assay relative to control; assay type: toxicity, organism-based; settings: salmonella enterica subsp. enterica serovar typhimurium, read-out: FC
[5] = Selectivity index, ratio of CC50 for human HepG2A16 cells by MTT assay to IC50 for multidrug-resistant Plasmodium falciparum FCR-3; assay type: toxicity; settings: HepG2A16 cells, read-out: Ratio CC50/IC50
Outline: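 HepG2-A16 human hepatoma cells were tested by MTT viability assay to give CC50. Blood-stage activity was measured against the multidrug-resistant P. falciparum FCR-3 strain by [3H]-hypoxanthine incorporation to give IC50. SI = CC50 HepG2 / FCR-3 IC50.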

[6] = Genotoxicity in Salmonella typhimurium TA1535 harboring pSK1002 assessed as survival at 0.002 mg/ml in presence of Sprague-Dawley rat liver S9 fraction after by SOS/umu assay relative to control; assay type: toxicity, organism-based; settings: salmonella enterica subsp. enterica serovar typhimurium, read-out: Survival
[7] = Genotoxicity in Salmonella typhimurium TA1535 harboring pSK1002 assessed as umu gene induction at 0.063 mg/ml in absence of Sprague-Dawley rat liver S9 fraction after by SOS/umu assay relative to control; assay type: toxicity, organism-based; settings: salmonella enterica subsp. enterica serovar typhimurium, read-out: FC
[8] = Genotoxicity in Salmonella typhimurium TA1535 harboring pSK1002 assessed as umu gene induction at 0.125 mg/ml in absence of Sprague-Dawley rat liver S9 fraction after by SOS/umu assay relative to control; assay type: toxicity, organism-based; settings: salmonella enterica subsp. enterica serovar typhimurium, read-out: FC
[9] = Genotoxicity in Salmonella typhimurium TA1535 harboring pSK1002 assessed as survival at 0.016 mg/ml in presence of Sprague-Dawley rat liver S9 fraction after by SOS/umu assay relative to control; assay type: toxicity, organism-based; settings: salmonella enterica subsp. enterica serovar typhimurium, read-out: Survival
[10] = Genotoxicity in Salmonella typhimurium TA1535 harboring pSK1002 assessed as umu gene induction at 0.008 mg/ml in absence of Sprague-Dawley rat liver S9 fraction after by SOS/umu assay relative to control; assay type: toxicity, organism-based; settings: salmonella enterica subsp. enterica serovar typhimurium, read-out: FC
[11] = Cytotoxicity against human HepG2A16 cells by MTT assay; assay type: cell-based; settings: HepG2A16 cells
Outline: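 MTT viability assay on HepG2-A16 cells, giving CC50 values.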

[12] = Genotoxicity in Salmonella typhimurium TA1535 harboring pSK1002 assessed as survival at 0.004 mg/ml in absence of Sprague-Dawley rat liver S9 fraction after by SOS/umu assay relative to control; assay type: toxicity, organism-based; settings: salmonella enterica subsp. enterica serovar typhimurium, read-out: Survival
[13] = Genotoxicity in Salmonella typhimurium TA1535 harboring pSK1002 assessed as survival at 0.031 mg/ml in absence of Sprague-Dawley rat liver S9 fraction after by SOS/umu assay relative to control; assay type: toxicity, organism-based; settings: salmonella enterica subsp. enterica serovar typhimurium, read-out: Survival
[14] = Genotoxicity in Salmonella typhimurium TA1535 harboring pSK1002 assessed as umu gene induction at 0.002 mg/ml in absence of Sprague-Dawley rat liver S9 fraction after by SOS/umu assay relative to control; assay type: toxicity, organism-based; settings: salmonella enterica subsp. enterica serovar typhimurium, read-out: FC
[15] = Genotoxicity in Salmonella typhimurium TA1535 harboring pSK1002 assessed as umu gene induction at 0.063 mg/ml in presence of Sprague-Dawley rat liver S9 fraction after by SOS/umu assay relative to control; assay type: toxicity, organism-based; settings: salmonella enterica subsp. enterica serovar typhimurium, read-out: FC
[16] = Genotoxicity in Salmonella typhimurium TA1535 harboring pSK1002 assessed as survival at 0.008 mg/ml in presence of Sprague-Dawley rat liver S9 fraction after by SOS/umu assay relative to control; assay type: toxicity, organism-based; settings: salmonella enterica subsp. enterica serovar typhimurium, read-out: Survival
[17] = Genotoxicity in Salmonella typhimurium TA1535 harboring pSK1002 assessed as survival at 0.063 mg/ml in absence of Sprague-Dawley rat liver S9 fraction after by SOS/umu assay relative to control; assay type: toxicity, organism-based; settings: salmonella enterica subsp. enterica serovar typhimurium, read-out: Survival
[18] = Genotoxicity in Salmonella typhimurium TA1535 harboring pSK1002 assessed as survival at 0.063 mg/ml in presence of Sprague-Dawley rat liver S9 fraction after by SOS/umu assay relative to control; assay type: toxicity, organism-based; settings: salmonella enterica subsp. enterica serovar typhimurium, read-out: Survival
[19] = Genotoxicity in Salmonella typhimurium TA1535 harboring pSK1002 assessed as umu gene induction at 0.004 mg/ml in presence of Sprague-Dawley rat liver S9 fraction after by SOS/umu assay relative to control; assay type: toxicity, organism-based; settings: salmonella enterica subsp. enterica serovar typhimurium, read-out: FC
[20] = Genotoxicity in Salmonella typhimurium TA1535 harboring pSK1002 assessed as survival at 0.008 mg/ml in absence of Sprague-Dawley rat liver S9 fraction after by SOS/umu assay relative to control; assay type: toxicity, organism-based; settings: salmonella enterica subsp. enterica serovar typhimurium, read-out: Survival
Plasmodium falciparum [21] = assay: Antiplasmodial activity against multidrug-resistant Plasmodium falciparum FCR-3 by [3H]-hypoxanthine incorporation assay; assay type: functional, organism-based, FCR-3/Gambia; settings: Plasmodium falciparum, FCR-3/Gambia
Outline: (§1)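 Blood-stage P. falciparum 3D7 and FCR-3 were tested by a modified [3H]-hypoxanthine incorporation assay. Chloroquine was the reference in all runs.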

[22] = Genotoxicity in Salmonella typhimurium TA1535 harboring pSK1002 assessed as survival at 0.016 mg/ml in absence of Sprague-Dawley rat liver S9 fraction after by SOS/umu assay relative to control; assay type: toxicity, organism-based; settings: salmonella enterica subsp. enterica serovar typhimurium, read-out: Survival
[23] = Genotoxicity in Salmonella typhimurium TA1535 harboring pSK1002 assessed as umu gene induction at 0.002 mg/ml in presence of Sprague-Dawley rat liver S9 fraction after by SOS/umu assay relative to control; assay type: toxicity, organism-based; settings: salmonella enterica subsp. enterica serovar typhimurium, read-out: FC
[24] = Genotoxicity in Salmonella typhimurium TA1535 harboring pSK1002 assessed as umu gene induction at 0.016 mg/ml in absence of Sprague-Dawley rat liver S9 fraction after by SOS/umu assay relative to control; assay type: toxicity, organism-based; settings: salmonella enterica subsp. enterica serovar typhimurium, read-out: FC
[25] = Genotoxicity in Salmonella typhimurium TA1535 harboring pSK1002 assessed as umu gene induction at 0.004 mg/ml in absence of Sprague-Dawley rat liver S9 fraction after by SOS/umu assay relative to control; assay type: toxicity, organism-based; settings: salmonella enterica subsp. enterica serovar typhimurium, read-out: FC
[26] = Genotoxicity in Salmonella typhimurium TA1535 harboring pSK1002 assessed as survival at 0.125 mg/ml in presence of Sprague-Dawley rat liver S9 fraction after by SOS/umu assay relative to control; assay type: toxicity, organism-based; settings: salmonella enterica subsp. enterica serovar typhimurium, read-out: Survival
Plasmodium falciparum [27] = assay: Antiplasmodial activity against chloroquine-sensitive Plasmodium falciparum 3D7 by [3H]-hypoxanthine incorporation assay; assay type: functional, organism-based; settings: Plasmodium falciparum, 3D7; outline: as §1
[28] = Genotoxicity in Salmonella typhimurium TA1535 harboring pSK1002 assessed as survival at 0.001 mg/ml in absence of Sprague-Dawley rat liver S9 fraction after by SOS/umu assay relative to control; assay type: toxicity, organism-based; settings: salmonella enterica subsp. enterica serovar typhimurium, read-out: Survival
[29] = Genotoxicity in Salmonella typhimurium TA1535 harboring pSK1002 assessed as survival at 0.125 mg/ml in absence of Sprague-Dawley rat liver S9 fraction after by SOS/umu assay relative to control; assay type: toxicity, organism-based; settings: salmonella enterica subsp. enterica serovar typhimurium, read-out: Survival

SMILES | fold induction at 0.016 mg/ml [1] | fold induction at 0.008 mg/ml [2] | fold induction at 0.001 mg/ml [3] | selectivity ratio [5] | viability at 0.002 mg/ml [6] [%] | fold induction at 0.063 mg/ml [7] | viability at 0.016 mg/ml [9] [%] | fold induction at 0.008 mg/ml [10] | CC50 [11] [nM] | viability at 0.004 mg/ml [12] [%] | viability at 0.031 mg/ml [13] [%] | fold induction at 0.002 mg/ml [14] | fold induction at 0.063 mg/ml [15] | viability at 0.008 mg/ml [16] [%] | viability at 0.063 mg/ml [17] [%] | viability at 0.063 mg/ml [18] [%] | fold induction at 0.004 mg/ml [19] | viability at 0.008 mg/ml [20] [%] | IC50 (Plasmodium falciparum [21]) [nM] | viability at 0.016 mg/ml [22] [%] | other results
COc1ccccc1N1CCN(CCC(O)c2ccc(F)c3ccccc23)CC1 (centres undefined) | 1 | 1 | 0.9 | 138 | 102 | 0.9 | 92.4 | 1.3 | 30400 | 66.5 | 58.4 | 1.5 | 0.7 | 99.1 | 61.5 | 88.4 | 0.8 | 67.1 | 220 | 63 | fold induction at 0.031 mg/ml [4]: 0.6; fold induction at 0.125 mg/ml [8]: 0.9; fold induction at 0.002 mg/ml [23]: 1; fold induction at 0.016 mg/ml [24]: 1.3; fold induction at 0.004 mg/ml [25]: 1.1; viability at 0.125 mg/ml [26]: 84.4%; IC50 (Plasmodium falciparum [27]): 70 nM; viability at 0.001 mg/ml [28]: 70.5%; viability at 0.125 mg/ml [29]: 55.9%
N#Cc1ccc(N2CCC(NCCC(O)c3ccc(F)c4ccccc34)CC2)c(Br)c1 (centres undefined) | 1.9 | 1 | 0.9 | 141 | 65.3 | 0.6 | 80.2 | 2.2 | 9870 | 107 | 19.4 | 1.4 | 0.6 | 87.4 | 42.6 | 46.3 | 0.9 | 18.9 | 70 | 18.6 | fold induction at 0.031 mg/ml [4]: 1.2; fold induction at 0.002 mg/ml [23]: 0.8; fold induction at 0.016 mg/ml [24]: 2.1; fold induction at 0.004 mg/ml [25]: 1.4; IC50 (Plasmodium falciparum [27]): 220 nM; viability at 0.001 mg/ml [28]: 104%
N#Cc1ccc(N2CCC(NCCC(O)c3ccc(F)c4ccccc34)CC2)c(Cl)c1 (centres undefined) | 0.6 | 1.1 | 0.9 | 88 | 148 | 0.3 | 38.5 | 0.8 | 7950 | 32.2 | 42.2 | 1 | 0.2 | 35.1 | 55.4 | 82.8 | 0.5 | 33.7 | 90 | 36.8 | fold induction at 0.125 mg/ml [8]: 0.1; fold induction at 0.002 mg/ml [23]: 0.8; fold induction at 0.016 mg/ml [24]: 0.6; fold induction at 0.004 mg/ml [25]: 1; viability at 0.125 mg/ml [26]: 134%; IC50 (Plasmodium falciparum [27]): 150 nM; viability at 0.001 mg/ml [28]: 130%; viability at 0.125 mg/ml [29]: 79.8%
OC(CCN1CCN(C(c2ccccc2)c2ccccc2)CC1)c1ccc(F)c2ccccc12 (centres undefined) | 0.7 | 0.4 | 0.9 | 60 | 114 | 0.8 | 99.6 | 1.4 | 19900 | 69 | 107 | 0.8 | 1.5 | 143 | 141 | 91.9 | 0.8 | 80.6 | 330 | 86.3 | fold induction at 0.031 mg/ml [4]: 1.2; fold induction at 0.002 mg/ml [23]: 0.8; fold induction at 0.016 mg/ml [24]: 1.4; fold induction at 0.004 mg/ml [25]: 1.3; IC50 (Plasmodium falciparum [27]): 620 nM; viability at 0.001 mg/ml [28]: 81%
